The results in this text go back to publication PMC5818879 (International Journal of Nanomedicine, 2018).

Data set [1] deals with NDEA-induced HCC. Description: NDEA-induced HCC model: catabolic by-products. The format is in vivo, Wistar albino rats. Particulars: NDEA rats; 50 and 100 mg/kg orally for 15 days.
Another data set concerns caspase-3 and -8 genes. Description: NDEA-induced HCC model: qRT-PCR of caspase-3 and -8 mRNA in liver tissue. The format is in vivo, Wistar albino rats. Particulars: NDEA rats, 50 and 100 mg/kg orally for 15 days.
The test system of data set [2] is NDEA-induced HCC. Description: NDEA-induced HCC model: oxidative stress parameters in liver tissue. In kind it is in vivo, Wistar albino rats. The method in brief: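 Rats were male Wistar albino (80–120 g, n=8/group) given NDEA 100 mg/kg i.p. weekly for 6 weeks. They then received free or PLGA-nanoparticle test compound at 50 or 100 mg/kg orally, or 5-FU 10 mg/kg i.p., for 15 days. Livers were excised, rinsed in ice-cold saline and stored at −80°C. CAT, SOD, GSH, protein carbonyl and TBARS were assayed in liver tissue.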

The subject of data set [3] is NDEA-induced HCC. Description: NDEA-induced HCC model: body weight, liver weight, tumor incidence. The format is in vivo, Wistar albino rats. Summed up:
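NDEA-induced HCC in male Wistar albino rats (six weeks old, 80–120 g, n=8/group): 100 mg/kg i.p. weekly for 6 weeks. Then free or PLGA-nanoparticle test compound was given at 50 or 100 mg/kg orally, or 5-FU 10 mg/kg i.p., for 15 days; controls got 0.25% CMC 2 mL/kg. Body weight was taken on the first and last days as % gain. Livers were weighed; nodule number and % incidence were counted.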

Another data set relates to HepG2 cells. Description: Sulforhodamine B. The following applies: Homo sapiens, HepG2, 48 h. In kind it is cell-based.
The subject of data set [4] is IL-2, IL-6, IL-10 and IL-1β. The format is in vivo, Wistar albino rats. The following applies: NDEA rats, ELISA; 50 and 100 mg/kg orally for 15 days. The method in brief: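 Male Wistar albino rats (six weeks old, 80–120 g, n=8/group) got NDEA 100 mg/kg i.p. weekly for 6 weeks. Free or PLGA-nanoparticle test compound followed at 50 or 100 mg/kg orally for 15 days (5-FU 10 mg/kg i.p.; vehicle 0.25% CMC). Excised livers were rinsed in ice-cold saline and kept at −80°C. Hepatic IL-2, IL-6, IL-10 and IL-1β were measured by kit ELISA; mean ± SD.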
(In an ELISA, binding on a coated surface is turned into a signal by an enzyme label.)

The subject of a further data set is caspase-3 and -8. Nature of the data set: NDEA-induced HCC model: ELISA of caspase-3 and -8 in liver. In kind it is in vivo, Wistar albino rats. Particulars: NDEA rats; 50 and 100 mg/kg orally for 15 days.
Data set [5] has as its system NDEA-induced HCC. Description: NDEA-induced HCC model: histopathology. The following applies: NDEA rats; 50 and 100 mg/kg orally for 15 days. The format is in vivo, Wistar albino rats.
Data set [6] can be described thus: In vivo oral pharmacokinetic study, plasma HPLC. More on the design: species or system albino Wistar rats. Summed up:
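Albino Wistar rats received free or PLGA-nanoparticle test compound orally at 100 mg/kg. […] was mixed 1:1 with ACN, vortexed, spun, dried at 40°C and reconstituted in ACN. Assay was RP-C18 HPLC (ACN:H2O 9:1, 1 mL/min, 40°C, 230 nm); calibrants 0.01–50.0 µg/mL.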

[7] abbreviates: NDEA + 50 mg/kg orally for 15 days.
[8] abbreviates: NDEA + 100 mg/kg orally for 15 days.
Setting [9] is: albino Wistar, rat, po, 100 mg/kg.
Where [10] appears, read: oral 100 mg/kg, albino Wistar rats.
Setting [11] is: NDEA + 5-FU 10 mg/kg i.p. for 15 days.

≈ marks a conversion by molar mass, not a printed value.

Turning to `C=C(C)[C@@H]1CC[C@]2(C(=O)O)CC[C@]3(C)[C@H](CC[C@@H]4[C@@]5(C)CC[C@H](O)C(C)(C)[C@@H]5CC[C@]43C)[C@@H]12` [B, Betulinic acid], in the data set with NDEA-induced HCC [1], the “Catabolic pigments bilirubin and biliverdin in liver tissue (in words)” value is reported as “significant (p<0.001) normalization”. Further, the “Caspase-3 and -8 gene expression, qRT-PCR (in words)” value with caspase-3 and -8 genes was “significantly elevated (p<0.001) the reduced levels of caspase-3 and -8”. Besides, in the data set with NDEA-induced HCC [2] (setting [7]), the CAT is reported as 5.75±0.27 nM of H2O2/min/µg of protein, the GSH is reported as 3.25±0.65 mM/mg of protein, the ProC is recorded as 0.91±0.02 µM/µg of protein and the SOD is reported as 0.19±0.07 U/µg of protein. In addition, in the data set with NDEA-induced HCC [2] (setting [7]), the TBARS was 0.13±0.05 nM of MDA/mg of protein. Besides, in the data set with NDEA-induced HCC [2] (setting [8]), the CAT is 6.81±0.73 nM of H2O2/min/µg of protein, the GSH is 3.50±0.32 mM/mg of protein, the ProC is listed as 0.76±0.02 µM/µg of protein and the SOD was 0.21±0.05 U/µg of protein. In addition, the TBARS in the data set with NDEA-induced HCC [2] (setting [8]) was 0.11±0.04 nM of MDA/mg of protein. Moreover, in the data set on NDEA-induced HCC [3] (setting [7]), the “Final day body weight” value is 132.00 ± 4.25 g, the Liver weight was found to be 12.78 ± 0.73 g, the Tumor incidence no worked out at 19.00±0.97 and the Weight variation amounted to 11.00 ± 1.82 g. In the data set with NDEA-induced HCC [3] (setting [8]), the “Final day body weight” value was 130.00 ± 2.12 g, the Liver weight turned out to be 12.03 ± 1.25 g, the Tumor incidence no stood at 14.00±1.01 and the Weight variation is 12.00 ± 2.93 g. Besides, growth in the data set with HepG2 cells was halved (GI50) at 10 µg/mL (≈ 21.9 µM). The “Inflammatory cytokines IL-2, IL-6, IL-10, IL-1β (in words)” value in data set [4] is “decreased to a certain extent”. Further, the “Caspase-3 and -8 levels in liver, ELISA (in words)” value in the data set on caspase-3 and -8 was “ability to elevate the reduced levels of caspase-3 and -8”. The “Histological changes in liver tissue, H&E (in words)” value with NDEA-induced HCC [5] is reported as “marked improvement in gross microscopic appearance of hepatic tissue”. Moreover, in [6] (setting [9]), the AUC – broadly, the area under the concentration-time curve, a measure of exposure – is 134 µg·h/mL; the AUC(0-inf) (commonly total exposure, with the tail of the curve extrapolated) worked out at 134 ± 35.7 µg·h/mL; the highest level (Cmax) was 10300 ± 450 ng/mL; the MRT (commonly the average time that molecules of a dose stay in the body) came out at 12.9 ± 1.35 h. In addition, in data set [6] (setting [9]), the Tmax (commonly the time at which the peak concentration occurs) is 4 h and the half-life – broadly, how long it takes for the measured level to halve – was 644 min. For the same compound, in data set [6] (setting [10]), the AUMC is reported as 1,724.12 µg·h^2/mL and the CL is reported as 0.007 h.
Consider `O=c1[nH]cc(F)c(=O)[nH]1` [Batch 5-FU, 5-fluorouracil, reference compound], for which, in the data set on NDEA-induced HCC [2] (setting [11]), the CAT is reported as 8.41±0.68 nM of H2O2/min/µg of protein, the GSH was 5.04±0.61 mM/mg of protein, the ProC is given as 0.69±0.03 µM/µg of protein and the SOD is listed as 0.24±0.09 U/µg of protein. Besides, in the data set with NDEA-induced HCC [2] (setting [11]), the TBARS is reported as 0.09±0.01 nM of MDA/mg of protein. In the data set with NDEA-induced HCC [3] (setting [11]), the “Final day body weight” value turned out to be 125.00 ± 3.15 g, the Liver weight is 10.43 ± 1.71 g, the Tumor incidence no was found to be 6.00±0.83 and the Weight variation was 10.00 ± 1.26 g.
